Experiment [1] addresses T1, Aldo-keto reductase family 1 member C3 (Homo sapiens, UniProt P42330). In words: Inhibition of N-terminal His6-tagged human recombinant AKR1C3 in presence of NADPH by fluorescence assay.
Experiment [2] deals with HL-60. In words: Cytotoxicity against human HL60 cells assessed as reduction in cell viability up to 100 uM at 72 hrs by MTS assay. It is filed as functional, cell-based. In a few lines: (§1)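 HL-60 human acute promyelocytic leukemia cells exposed to AKR1C3 inhibitor alone, with no chemotherapeutic, over a range up to 100 μM. Lower working range was 0.1–1 μM. Read-out was cell viability relative to untreated control.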
(In general: Formazan colour is commonly taken as a measure of viable cells.)

Experiment [3] has as its system KG-1a. As to the kind of experiment: Cytotoxicity against human KG1a cells expressing AKR1C3 assessed as reduction in cell viability at >25 uM at 72 hrs by MTS assay. Format: functional, cell-based.
For experiment [4], the target named is T2, Aldo-keto reductase family 1 member C3 (Homo sapiens) (UniProt P42330).
T2 sequence (whole entry): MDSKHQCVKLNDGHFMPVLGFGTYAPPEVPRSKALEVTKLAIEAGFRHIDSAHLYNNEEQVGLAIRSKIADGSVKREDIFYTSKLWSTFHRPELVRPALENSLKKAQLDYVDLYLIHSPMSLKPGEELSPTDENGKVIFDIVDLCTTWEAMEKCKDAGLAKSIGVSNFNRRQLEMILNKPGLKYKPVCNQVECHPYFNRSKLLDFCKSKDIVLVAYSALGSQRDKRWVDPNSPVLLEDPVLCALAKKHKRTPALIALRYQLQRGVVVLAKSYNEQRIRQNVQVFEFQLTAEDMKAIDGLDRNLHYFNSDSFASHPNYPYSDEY
As to the kind of experiment: Inhibition of AKR1C3 in human HL60 cells assessed as potentiation of etoposide-induced cytotoxicity by measuring reduction in cell viability at 0.1 uM coincubated with etoposide at 1 uM after 72 hrs by MTS assay (reference value: 40%). Format: cell-based. The essentials: (§2)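 HL-60 or KG1a cells were coincubated with inhibitor and etoposide for 72 h, then cell viability was read. Values are mean ± SD (n = 6). Treatments were compared with control by two-tailed t test.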

The target of experiment [5] is T2, Aldo-keto reductase family 1 member C3 (Homo sapiens). In words: Inhibition of AKR1C3 in human KG1a cells assessed as potentiation of etoposide-induced cytotoxicity by measuring reduction in cell viability at 0.1 uM coincubated with etoposide at 1 uM after 72 hrs by MTS assay. Format: cell-based. In a few lines: as §2
For experiment [6] the target is unchanged. In words: Inhibition of AKR1C3 in human HL60 cells assessed as potentiation of etoposide-induced cytotoxicity by measuring reduction in cell viability pre-treated with 0.1 to 1 uM compound for 24 hrs followed by 1 uM etoposide exposure for additional 72 hrs by MTS assay. Format: cell-based.
Experiment [7] deals with Aldo-keto reductase family 1 member C2 (Homo sapiens, UniProt P52895). In words: Inhibition of recombinant AKR1C2 (unknown origin) assessed as reduction in S-tetralol catalyzed oxidation in presence of NADPH by fluorescence assay.
The species named for the next experiment is Homo sapiens. As to the kind of experiment: Selectivity ratio of IC50 for recombinant AKR1C2 (unknown origin) to IC50 for recombinant AKR1C3 (unknown origin).
Experiment [8] concerns the target T1, Aldo-keto reductase family 1 member C3. As to the kind of experiment: Inhibition of recombinant N-terminal His-tagged AKR1C3 (unknown origin) assessed as rate of change of pyridine nucleotide absorbance in presence of NADPH.
Experiment [9] has as its system HL-60. As to the kind of experiment: Cytotoxicity against human HL60 cells assessed as reduction in cell viability at 50 uM at 72 hrs by MTS assay. It is filed as functional, cell-based. In a few lines:
as §1

Experiment [10] relates to HL-60. As to the kind of experiment: Cytotoxicity against human HL60 cells assessed as reduction in cell viability at 0.1 to 1 uM at 72 hrs by MTS assay. It is filed as functional. The essentials:
as §1

For experiment [11], the system named is KG-1a. In words: Cytotoxicity against human KG1a cells expressing AKR1C3 assessed as reduction in cell viability at 1 uM at 72 hrs by MTS assay. Format: functional.
The target in experiment [12] is T2, Aldo-keto reductase family 1 member C3 (Homo sapiens). In words: Inhibition of AKR1C3 in human HL60 cells assessed as potentiation of etoposide-induced cytotoxicity by measuring reduction in cell viability at 0.1 uM coincubated with etoposide at 0.5 uM after 72 hrs by MTS assay (reference value: 20%). Format: cell-based. In a few lines: as §2
Experiment [13] has as its system HL-60. In words: Downregulation of AKR1C3 expression in human HL60 cells at 1 to 10 uM after 72 hrs by Western blot analysis. It is filed as functional, cell-based. In a few lines:
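KG1a and HL-60 cells were incubated with inhibitor at 1, 5 and 10 μM. AKR1C3 expression levels were determined after 48 h and 72 h incubation.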
(A western blot detects proteins with antibodies after separation by electrophoresis.)

Molecules are shown by their SMILES. The source made the active and inactive calls. The calls are words filed in the database; no cut-off is given here.

By IC50 is commonly meant the concentration that gives 50% inhibition.

Sequence of Aldo-keto reductase family 1 member C2 (P52895 whole entry): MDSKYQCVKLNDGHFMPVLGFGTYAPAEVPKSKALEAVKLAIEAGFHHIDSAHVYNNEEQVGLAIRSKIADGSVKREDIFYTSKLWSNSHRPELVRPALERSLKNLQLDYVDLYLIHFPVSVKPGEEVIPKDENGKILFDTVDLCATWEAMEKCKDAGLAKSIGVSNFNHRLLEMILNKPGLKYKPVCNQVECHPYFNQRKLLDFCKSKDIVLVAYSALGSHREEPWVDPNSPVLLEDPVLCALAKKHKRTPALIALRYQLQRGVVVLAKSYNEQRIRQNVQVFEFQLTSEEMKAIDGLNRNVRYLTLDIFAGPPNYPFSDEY

Regarding `C[C@@H]1C(O)=C(C(N)=O)C(=O)[C@@]2(O)C(O)=C3C(=O)c4c(O)cccc4[C@@](C)(O)[C@H]3C[C@@H]12`, in experiment [1], the IC50 was 501 nM.

In the case of `CC(C)=CCc1ccc(/C=C/C(=O)O)cc1OC(=O)CCc1ccccc1`, the outcome with HL-60 [2] was inactive. Besides, the result in the experiment with KG-1a [3] was Active. Moreover, the values for the Activity in [4], in [5] and in experiment [6] were 80%, 54% and 80 to 95%, respectively.

With `CC(=O)O[C@]1(C(C)=O)CC[C@H]2[C@@H]3C[C@H](C)C4=CC(=O)CC[C@]4(C)[C@H]3CC[C@@]21C` [MEDROXYPROGESTERONE ACETATE], the IC50 in experiment [7] was 3980 nM; in experiment [8] it was 2510 nM. In addition, the Ratio IC50 in the experiment filed under Homo sapiens was determined as 0.66.

`CC(C)=CCc1ccc(/C=C/C(=O)O)cc1NC(=O)CCc1ccccc1`: the outcome with HL-60 [9] and with HL-60 [13] was Active. Moreover, the Activity was 8% in the experiment with HL-60 [10]; 20% in the experiment with KG-1a [11]; 52% in experiment [4]; 45% in experiment [12]; 40% in [5]; 80 to 95% in experiment [6].

For the compound `CC(C)=CCc1cc(/C=C/C(=O)O)ccc1NC(=O)CCc1ccccc1`, the outcome in the experiment on HL-60 [2] was inactive. Also, in the experiment with KG-1a [3], the result was Active. The Activity in experiment [4] was 57%; in [12], 25%; in experiment [5], 42%; in [6] it was 80 to 95%.

For the origin of these results see ChEMBL document CHEMBL4428081, “Selective AKR1C3 Inhibitors Potentiate Chemotherapeutic Activity in Multiple Acute Myeloid Leukemia (AML) Cell Lines” (ACS Med Chem Lett, 2016).
